Measured values: ChEMBL document CHEMBL5154825, “Discovery of V-0219: A Small-Molecule Positive Allosteric Modulator of the Glucagon-Like Peptide-1 Receptor toward Oral Treatment for "Diabesity"” (J Med Chem, 2022)
Calls of active or inactive are those of the source. The rule behind the calls is not given here.

Tests used:
[1] = target: T1, Glucagon-like peptide 1 receptor (Rattus norvegicus) (UniProt P32301); experiment: Positive allosteric modulator activity at GLP-1R in rat INS1 beta-cells assessed potentiation of GLP-1(7-36)NH2 induced insulin secretion at 1 uM incubated for 30 mins in presence of 15 mM of glucose by ELISA; format: cell-based; details: filed as positive allosteric modulator
T1 sequence (whole entry): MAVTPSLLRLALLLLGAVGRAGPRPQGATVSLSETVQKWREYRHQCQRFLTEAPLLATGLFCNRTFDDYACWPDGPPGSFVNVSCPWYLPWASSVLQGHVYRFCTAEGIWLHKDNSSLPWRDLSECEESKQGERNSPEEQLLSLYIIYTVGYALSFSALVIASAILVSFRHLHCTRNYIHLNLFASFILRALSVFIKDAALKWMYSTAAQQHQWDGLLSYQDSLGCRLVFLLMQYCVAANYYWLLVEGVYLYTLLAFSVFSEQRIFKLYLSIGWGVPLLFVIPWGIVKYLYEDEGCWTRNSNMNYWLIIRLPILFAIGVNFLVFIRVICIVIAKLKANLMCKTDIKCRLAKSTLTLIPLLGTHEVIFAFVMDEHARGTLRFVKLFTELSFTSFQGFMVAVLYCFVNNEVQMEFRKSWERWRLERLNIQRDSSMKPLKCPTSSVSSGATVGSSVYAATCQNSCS
Outline: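 Rat INS-1 cells held in glucose-free medium for 1.5 h (100,000 cells/well). […] Medium was centrifuged at 4 °C and secreted insulin measured by ELISA.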

[2] = Toxicity in Wistar rat assessed anxiety like behavior at 0.5 to 1 mg/kg, ip measured after 30 mins by elevated plus-maze analysis; format: organism-based; details: in vivo, 0.5 h, dose 0.5-1 mg/kg
Outline: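 Male Wistar rats, naive to the maze, were handled for 7 days. Compound at 0.5 or 1 mg/kg ip in saline/DMSO (0.2%). 30 min after dosing, each rat was placed in the maze centre facing an open arm, and open-arm entries and % time in open arms were scored over 5 min. No retesting; 8 animals.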

[3] = Toxicity in Wistar rat assessed hypolocomotion at 0.5 to 1 mg/kg, ip measured after 30 mins by elevated plus-maze analysis; details: in vivo, 0.5 h
[4] = Effective permeability of compound in PBS buffer at pH 7.4 at 50 to 100 uM after 5 hrs by PAMPA; format: ADME; details: pH 7.4, 5 h, dose 50-100 µM
[5] = target: T2, Glucagon-like peptide 1 receptor (Rattus norvegicus, UniProt P32301); experiment: Positive allosteric modulator activity at GLP-1R in rat INS1 beta-cells assessed potentiation of GLP-1(7-36)NH2 induced insulin secretion incubated for 30 mins in presence of high glucose condition by ELISA; format: cell-based
T2 sequence (P32301 whole entry): T1 sequence (whole entry)

| Activity [1] | Peff [4] | EC50 [5] | SMILES | Activity [2] | Activity [3] |
| --- | --- | --- | --- | --- | --- |
| Active | – | – | FC(F)(F)c1ccc(-c2noc(CN3CCCCC3CCc3ccccn3)n2)cc1 (stereo unspecified) | – | – |
| – | Active | 8 pM | FC(F)(F)c1ccc(-c2noc(CN3CCCC(CN4CCOCC4)C3)n2)cc1 (stereo unspecified) | Non-Toxic | Non-Toxic |
| Active | – | – | NC(=O)C1CCN(Cc2nc(-c3ccc(C(F)(F)F)cc3)no2)CC1 | – | – |
